In ChEMBL document CHEMBL4425133, “Discovery and Pharmacokinetic and Pharmacological Properties of the Potent and Selective MET Kinase Inhibitor 1-{6-[6-(4-Fluorophenyl)-[1,2,4]triazolo[4,3-b]pyridazin-3-ylsulfanyl]benzothiazol-2-yl}-3-(2-morpholin-4-ylethyl)urea (SAR125844)” (J Med Chem, 2016):
“And” between values parts separate entries of the source, which are not always exact repeats. Equal values may be shown once. The source made the active and inactive calls. The rule behind the calls is not given here.

What was measured:
[1] = biological target: T1, Hepatocyte growth factor receptor (Homo sapiens, UniProt P08581); assay: Inhibition of wild type phosphorylated MET (unknown origin) pre-incubated for 30 mins before biotinylated poly(glutamate-alanine-tyrosine) peptide addition and measured after 5 mins by HTRF assay
T1 sequence (P08581 whole entry): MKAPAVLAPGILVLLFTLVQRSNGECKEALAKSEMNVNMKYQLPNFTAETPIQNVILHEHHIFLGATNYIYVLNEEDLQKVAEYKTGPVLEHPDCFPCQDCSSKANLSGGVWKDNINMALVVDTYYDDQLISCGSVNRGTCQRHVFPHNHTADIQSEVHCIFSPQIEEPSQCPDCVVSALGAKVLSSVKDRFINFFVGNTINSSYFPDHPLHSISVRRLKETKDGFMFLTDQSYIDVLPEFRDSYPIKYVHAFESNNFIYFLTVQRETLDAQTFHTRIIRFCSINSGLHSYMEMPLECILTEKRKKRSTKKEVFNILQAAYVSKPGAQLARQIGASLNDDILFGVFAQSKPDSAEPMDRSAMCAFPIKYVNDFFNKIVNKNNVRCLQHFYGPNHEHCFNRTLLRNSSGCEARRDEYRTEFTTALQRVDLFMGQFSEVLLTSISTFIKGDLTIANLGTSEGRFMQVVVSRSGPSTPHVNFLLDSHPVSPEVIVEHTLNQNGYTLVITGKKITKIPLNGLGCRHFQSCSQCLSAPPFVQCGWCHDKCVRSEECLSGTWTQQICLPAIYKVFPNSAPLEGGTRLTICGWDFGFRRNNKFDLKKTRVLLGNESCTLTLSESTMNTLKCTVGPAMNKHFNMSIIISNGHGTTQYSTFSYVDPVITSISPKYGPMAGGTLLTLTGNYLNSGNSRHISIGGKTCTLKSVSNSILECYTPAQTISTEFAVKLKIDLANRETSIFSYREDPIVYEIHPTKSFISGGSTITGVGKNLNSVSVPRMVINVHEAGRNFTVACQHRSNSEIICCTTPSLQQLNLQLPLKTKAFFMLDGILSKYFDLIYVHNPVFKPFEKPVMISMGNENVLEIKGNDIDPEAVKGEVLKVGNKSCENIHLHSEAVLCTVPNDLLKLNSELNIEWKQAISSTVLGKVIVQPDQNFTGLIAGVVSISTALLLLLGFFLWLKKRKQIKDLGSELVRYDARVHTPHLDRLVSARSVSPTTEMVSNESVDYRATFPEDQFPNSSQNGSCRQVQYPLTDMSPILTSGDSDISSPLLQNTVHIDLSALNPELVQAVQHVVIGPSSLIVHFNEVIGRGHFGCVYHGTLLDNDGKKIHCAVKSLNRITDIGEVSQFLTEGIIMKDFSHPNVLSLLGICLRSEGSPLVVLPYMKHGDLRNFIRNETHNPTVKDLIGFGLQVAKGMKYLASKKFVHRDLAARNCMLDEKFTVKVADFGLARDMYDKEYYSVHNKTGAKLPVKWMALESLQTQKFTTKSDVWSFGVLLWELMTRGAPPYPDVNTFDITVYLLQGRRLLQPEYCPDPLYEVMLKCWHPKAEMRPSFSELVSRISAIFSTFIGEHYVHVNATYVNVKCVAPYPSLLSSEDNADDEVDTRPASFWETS

[2] = biological target: Hepatocyte growth factor receptor (Homo sapiens, UniProt P08581, Y1230H); assay: Inhibition of phosphorylated MET Y1230H mutant (unknown origin) pre-incubated for 30 mins before biotinylated poly(glutamate-alanine-tyrosine) peptide addition and measured after 5 mins by HTRF assay
Sequence of Hepatocyte growth factor receptor (Homo sapiens, UniProt P08581, Y1230H) (P08581 25-1390 Y1230H limits assumed): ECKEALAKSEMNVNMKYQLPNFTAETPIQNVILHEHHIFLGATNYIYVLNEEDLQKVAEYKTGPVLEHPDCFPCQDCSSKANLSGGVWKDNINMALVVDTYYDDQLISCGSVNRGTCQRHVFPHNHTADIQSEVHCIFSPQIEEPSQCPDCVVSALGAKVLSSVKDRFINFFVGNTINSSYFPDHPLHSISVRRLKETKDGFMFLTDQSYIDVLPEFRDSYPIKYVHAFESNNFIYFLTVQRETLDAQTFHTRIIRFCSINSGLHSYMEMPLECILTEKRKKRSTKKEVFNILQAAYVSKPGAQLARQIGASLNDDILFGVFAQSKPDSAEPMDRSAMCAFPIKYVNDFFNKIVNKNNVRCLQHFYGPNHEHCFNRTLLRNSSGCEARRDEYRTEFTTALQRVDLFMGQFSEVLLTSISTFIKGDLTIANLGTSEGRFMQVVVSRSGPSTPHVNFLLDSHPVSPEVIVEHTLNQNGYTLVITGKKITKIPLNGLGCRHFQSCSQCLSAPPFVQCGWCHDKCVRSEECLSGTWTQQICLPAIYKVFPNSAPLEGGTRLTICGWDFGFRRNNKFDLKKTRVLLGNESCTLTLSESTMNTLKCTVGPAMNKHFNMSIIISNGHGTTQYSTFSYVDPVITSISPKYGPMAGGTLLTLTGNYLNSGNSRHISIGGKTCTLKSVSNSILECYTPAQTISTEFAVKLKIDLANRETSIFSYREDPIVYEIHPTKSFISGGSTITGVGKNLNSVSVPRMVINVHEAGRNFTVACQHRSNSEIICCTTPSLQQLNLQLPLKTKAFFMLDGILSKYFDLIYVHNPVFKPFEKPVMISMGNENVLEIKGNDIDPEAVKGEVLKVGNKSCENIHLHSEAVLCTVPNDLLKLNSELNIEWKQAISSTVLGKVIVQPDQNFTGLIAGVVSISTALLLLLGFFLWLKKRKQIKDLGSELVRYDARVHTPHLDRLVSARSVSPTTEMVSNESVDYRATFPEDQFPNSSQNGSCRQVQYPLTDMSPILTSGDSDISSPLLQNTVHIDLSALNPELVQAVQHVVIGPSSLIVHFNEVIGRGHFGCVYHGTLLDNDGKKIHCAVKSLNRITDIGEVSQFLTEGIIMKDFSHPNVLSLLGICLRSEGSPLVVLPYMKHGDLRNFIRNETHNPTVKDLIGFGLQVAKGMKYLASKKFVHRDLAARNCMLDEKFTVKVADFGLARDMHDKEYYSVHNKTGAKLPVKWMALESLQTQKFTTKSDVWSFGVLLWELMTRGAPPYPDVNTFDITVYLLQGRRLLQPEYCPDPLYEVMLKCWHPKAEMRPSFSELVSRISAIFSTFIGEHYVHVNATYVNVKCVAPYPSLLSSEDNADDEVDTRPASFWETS

[3] = Equilibrium solubility in phosphate buffer in absence of 10% Labrasol at pH 7.4; type: physicochemical
[4] = Equilibrium solubility in phosphate buffer in presence of 10% Labrasol at pH 7.4; type: physicochemical; conditions: phosphate buffer with 10% Labrasol
[5] = biological target: T1, Hepatocyte growth factor receptor; assay: Binding affinity to MET (unknown origin) by isothermal titration calorimetry
[6] = Apparent permeability from apical to basolateral side in human Caco2/TC7 cells at 20 uM by liquid chromatography-tandem mass spectrometry; conditions: Caco-2
[7] = Drug metabolism in human hepatic microsomes at 5 uM incubated for 20 mins in presence of NADPH by liquid chromatography-tandem mass spectrometry; type: ADME, Microsome; conditions: liver microsomes, read-out: Drug metabolism
Cytochrome P450 3A4 [8] = biological target: T2, Cytochrome P450 3A4 (Homo sapiens, UniProt P08684); assay: Inhibition of human recombinant CYP3A4 co-expressed with human P450 reductase and human b5 reductase assessed as reduction in 7-Hydroxyquinoline production using 7-benzyloxyquinoline as substrate and NADPH incubated for 15 mins by fluorimetry; type: ADME
T2 sequence (P08684 whole entry): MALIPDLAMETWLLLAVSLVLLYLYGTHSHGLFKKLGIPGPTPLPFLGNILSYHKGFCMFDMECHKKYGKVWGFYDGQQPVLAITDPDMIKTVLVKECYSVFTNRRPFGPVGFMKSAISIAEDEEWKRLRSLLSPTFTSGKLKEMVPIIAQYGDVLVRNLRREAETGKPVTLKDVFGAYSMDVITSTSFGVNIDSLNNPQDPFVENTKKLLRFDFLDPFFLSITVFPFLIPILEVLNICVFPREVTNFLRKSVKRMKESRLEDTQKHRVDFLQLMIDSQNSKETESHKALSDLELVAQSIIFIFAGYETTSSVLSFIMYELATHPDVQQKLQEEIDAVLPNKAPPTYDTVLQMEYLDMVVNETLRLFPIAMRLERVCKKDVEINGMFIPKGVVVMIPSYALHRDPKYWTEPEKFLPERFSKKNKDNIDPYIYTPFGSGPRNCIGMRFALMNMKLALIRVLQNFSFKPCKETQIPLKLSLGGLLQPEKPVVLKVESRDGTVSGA

[9] = Oral bioavailability in mouse; type: ADME, organism-based; conditions: in vivo
Cytochrome P450 3A4 [10] = biological target: T2, Cytochrome P450 3A4; assay: Mechanism based time dependent inhibition of human recombinant CYP3A4 co-expressed with human P450 reductase and human b5 reductase assessed as reduction in 7-Hydroxyquinoline production using 7-benzyloxyquinoline as substrate and NADPH measured every 3 mins for 15 mins by fluorimetry; type: ADME; conditions: recombinant enzyme, 0.25 h
[11] = biological target: T1, Hepatocyte growth factor receptor; assay: Inhibition of phosphorylated MET in human MKN45 cells assessed as reduction in pMET Y1230/1234/1235 level incubated for 1 hr by ELISA; type: cell-based
In short: (§1)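 MKN-45 is a MET-amplified human gastric tumour cell line.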

MKN-45 = assay: Antiproliferative activity against human MKN45 cells assessed as reduction in [14C]-thymidine incorporation incubated for 96 hrs by beta counting method; type: functional, cell-based; conditions: for IC50: MKN-45, 96 h; in short: as §1
[12] = biological target: Hepatocyte growth factor receptor (Homo sapiens, UniProt P08581, L1195V); assay: Inhibition of phosphorylated MET L1195V mutant (unknown origin) pre-incubated for 30 mins before biotinylated poly(glutamate-alanine-tyrosine) peptide addition and measured after 5 mins by HTRF assay
Sequence of Hepatocyte growth factor receptor (Homo sapiens, UniProt P08581, L1195V) (P08581 25-1390 L1195V limits assumed): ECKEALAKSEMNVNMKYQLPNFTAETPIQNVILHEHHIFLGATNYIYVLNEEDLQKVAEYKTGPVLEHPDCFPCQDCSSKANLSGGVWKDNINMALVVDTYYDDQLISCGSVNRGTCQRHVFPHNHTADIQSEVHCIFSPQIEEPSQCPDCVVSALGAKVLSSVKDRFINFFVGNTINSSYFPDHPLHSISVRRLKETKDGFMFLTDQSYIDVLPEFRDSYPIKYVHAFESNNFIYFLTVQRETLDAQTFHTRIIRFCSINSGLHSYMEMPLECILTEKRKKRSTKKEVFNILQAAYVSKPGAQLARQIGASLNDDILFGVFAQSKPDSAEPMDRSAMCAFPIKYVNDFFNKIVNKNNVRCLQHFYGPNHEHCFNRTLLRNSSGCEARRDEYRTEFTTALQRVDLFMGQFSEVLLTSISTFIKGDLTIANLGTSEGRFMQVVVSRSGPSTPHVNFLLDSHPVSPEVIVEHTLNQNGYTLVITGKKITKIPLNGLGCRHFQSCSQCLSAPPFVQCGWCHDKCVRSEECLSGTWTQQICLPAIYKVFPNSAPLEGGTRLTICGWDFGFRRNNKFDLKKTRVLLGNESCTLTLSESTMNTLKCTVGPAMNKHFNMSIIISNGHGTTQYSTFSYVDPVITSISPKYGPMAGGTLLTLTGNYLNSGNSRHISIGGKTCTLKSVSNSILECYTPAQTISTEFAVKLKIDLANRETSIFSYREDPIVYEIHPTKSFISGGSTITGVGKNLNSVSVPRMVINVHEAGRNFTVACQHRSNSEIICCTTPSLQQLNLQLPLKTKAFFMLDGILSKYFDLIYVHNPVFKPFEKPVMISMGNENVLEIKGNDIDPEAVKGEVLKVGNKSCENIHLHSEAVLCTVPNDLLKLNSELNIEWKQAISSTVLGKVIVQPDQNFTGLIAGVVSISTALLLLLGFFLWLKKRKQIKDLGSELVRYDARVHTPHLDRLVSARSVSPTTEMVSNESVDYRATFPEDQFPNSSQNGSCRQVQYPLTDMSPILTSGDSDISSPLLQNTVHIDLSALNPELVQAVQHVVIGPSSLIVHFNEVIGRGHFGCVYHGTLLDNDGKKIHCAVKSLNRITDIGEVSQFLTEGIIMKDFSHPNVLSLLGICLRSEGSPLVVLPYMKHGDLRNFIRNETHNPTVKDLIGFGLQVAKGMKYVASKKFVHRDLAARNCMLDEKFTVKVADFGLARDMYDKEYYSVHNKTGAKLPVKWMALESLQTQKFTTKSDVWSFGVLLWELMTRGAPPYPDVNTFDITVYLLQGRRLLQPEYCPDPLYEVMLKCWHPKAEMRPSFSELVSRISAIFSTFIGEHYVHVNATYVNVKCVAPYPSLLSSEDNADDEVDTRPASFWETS

[13] = Lipophilicity, log D of the compound by HPLC method; type: physicochemical
Tubulin = assay: Binding affinity to tubulin (unknown origin); type: protein-complex assay, Homo sapiens
[14] = Genotoxicity in Salmonella typhimurium by Ames test; type: toxicity; conditions: salmonella enterica subsp. enterica serovar typhimurium
[15] = biological target: Hepatocyte growth factor receptor (Homo sapiens, UniProt P08581, M1250T); assay: Inhibition of phosphorylated MET M1250T mutant (unknown origin) pre-incubated for 30 mins before biotinylated poly(glutamate-alanine-tyrosine) peptide addition and measured after 5 mins by HTRF assay
[16] = AUC in SCID mouse bearing advanced-stage human Hs746T cells at 20 mg/kg, iv administered as single dose after 1 to 72 hrs by liquid chromatography-tandem mass spectrometry; type: ADME, organism-based; conditions: in vivo
[17] = Clearance in SCID mouse bearing advanced-stage human Hs746T cells at 20 mg/kg, iv administered as single dose after 1 to 72 hrs by liquid chromatography-tandem mass spectrometry; type: ADME, organism-based; conditions: in vivo
[18] = Volume of distribution at steady state in SCID mouse bearing advanced-stage human Hs746T cells at 20 mg/kg, iv administered as single dose after 1 to 72 hrs by liquid chromatography-tandem mass spectrometry; type: ADME, organism-based; conditions: in vivo, read-out: Vdss
[19] = Drug uptake in tumor of SCID mouse bearing advanced-stage human Hs746T cells at 20 mg/kg, iv administered as single dose after 1 to 72 hrs by liquid chromatography-tandem mass spectrometry; type: ADME, organism-based, Neoplasm; conditions: in vivo
Mus musculus [20] = assay: Inhibition of MET Y1349 phosphorylation in SCID mouse bearing advanced-stage human Hs746T cells at 20 mg/kg, iv administered as single dose after 4 to 48 hrs by using MSD assay; type: functional, organism-based; conditions: TDE = time-dependent effect
Mus musculus [21] = assay: Inhibition of MET Y1349 phosphorylation in SCID mouse bearing advanced-stage human Hs746T cells at 20 mg/kg, iv administered as single dose after 4 hrs by using MSD assay; type: functional
Mus musculus [22] = assay: Inhibition of MET Y1349 phosphorylation in SCID mouse bearing advanced-stage human Hs746T cells at 20 mg/kg, iv administered as single dose after 24 hrs by using MSD assay; type: functional
Mus musculus [23] = assay: Inhibition of MET Y1349 phosphorylation in SCID mouse bearing advanced-stage human Hs746T cells at 20 mg/kg, iv administered as single dose after 48 hrs by using MSD assay; type: functional
[24] = Drug uptake in tumor of SCID mouse bearing advanced-stage human Hs746T cells at 20 mg/kg, iv administered as single dose after 24 hrs by liquid chromatography-tandem mass spectrometry; type: ADME, organism-based, Neoplasm; conditions: read-out: Drug uptake
[25] = Unbound drug uptake in tumor of SCID mouse bearing advanced-stage human Hs746T cells at 20 mg/kg, iv administered as single dose after 24 hrs by liquid chromatography-tandem mass spectrometry; type: ADME, organism-based, Neoplasm; conditions: in vivo
[26] = Protein binding in plasma of SCID mouse bearing advanced-stage human Hs746T cells at 20 mg/kg, iv administered as single dose after 24 hrs by liquid chromatography-tandem mass spectrometry; type: ADME, organism-based; conditions: read-out: PPB (converted)
[27] = Clearance in mouse at 1 mg/kg, iv; type: ADME, organism-based; conditions: in vivo
[28] = Clearance in mouse at 1 mg/kg, iv relative to hepatic blood flow; type: ADME, organism-based; conditions: in vivo
[29] = Volume of distribution at steady state in mouse at 1 mg/kg, iv; type: ADME, organism-based; conditions: in vivo, read-out: Vdss
[30] = Terminal half life in mouse at 1 mg/kg, iv […]; type: ADME, organism-based; conditions: in vivo, read-out: beta t1/2 (converted)
[31] = Clearance in rat at 5 mg/kg, iv; type: ADME, organism-based; conditions: in vivo
[32] = Clearance in rat at 5 mg/kg, iv relative to hepatic blood flow; type: ADME, organism-based; conditions: in vivo
[33] = Volume of distribution at steady state in rat at 5 mg/kg, iv; type: ADME, organism-based; conditions: in vivo, read-out: Vdss
[34] = Terminal half life in rat at 5 mg/kg, iv […]; type: ADME, organism-based; conditions: in vivo, read-out: beta t1/2 (converted)
[35] = Clearance in dog at 3 mg/kg, iv; type: ADME, organism-based, Canis lupus familiaris; conditions: in vivo
[36] = Clearance in dog at 3 mg/kg, iv relative to hepatic blood flow; type: ADME, organism-based, Canis lupus familiaris; conditions: in vivo
[37] = Volume of distribution at steady state in dog at 3 mg/kg, iv; type: ADME, organism-based, Canis lupus familiaris; conditions: in vivo, read-out: Vdss
[38] = Terminal half life in dog at 3 mg/kg, iv; type: ADME, organism-based, Canis lupus familiaris; conditions: in vivo, read-out: beta t1/2 (converted)
[39] = Drug distribution in rat at 25 mg/kg administered as [14C[-labeled compound through infusion after 1 to 2 hrs; type: ADME, organism-based; conditions: in vivo, iv
[40] = Drug distribution in rat tumor at 25 mg/kg administered as [14C[-labeled compound through infusion after 1 to 2 hrs; type: ADME, organism-based, Neoplasm; conditions: in vivo, iv
[41] = Drug level in advanced solid tumor patient at 50 to 740 mg/m2 during phase-1 trial; type: ADME; conditions: human, in vivo
[42] = Terminal half life in advanced solid tumor patient at 50 to 740 mg/m2 during phase-1 trial; type: ADME; conditions: human, in vivo; read-out: beta t1/2 (converted)
[43] = Blood clearance in advanced solid tumor patient at 50 to 740 mg/m2 during phase-1 trial; type: ADME, tissue-based; conditions: human, whole blood
[44] = Blood clearance in advanced solid tumor patient at 50 to 740 mg/m2 relative to hepatic blood flow during phase-1 trial; type: ADME, tissue-based; conditions: human
[45] = Volume of distribution at steady state in advanced solid tumor patient at 50 to 740 mg/m2 during phase-1 trial; type: ADME; conditions: human, in vivo; read-out: Vdss
[46] = Toxicity in advanced solid tumor patient at 50 to 740 mg/m2 during phase-1 trial; conditions: human, in vivo
in vivo = conditions: SCID, mouse, tumor/plasma, iv, 20 mg/kg
[47] = biological target: Cyclin-dependent kinase 9 (Homo sapiens, UniProt P50750); assay: Inhibition of CDK9 (unknown origin)
Sequence of Cyclin-dependent kinase 9 (P50750 whole entry): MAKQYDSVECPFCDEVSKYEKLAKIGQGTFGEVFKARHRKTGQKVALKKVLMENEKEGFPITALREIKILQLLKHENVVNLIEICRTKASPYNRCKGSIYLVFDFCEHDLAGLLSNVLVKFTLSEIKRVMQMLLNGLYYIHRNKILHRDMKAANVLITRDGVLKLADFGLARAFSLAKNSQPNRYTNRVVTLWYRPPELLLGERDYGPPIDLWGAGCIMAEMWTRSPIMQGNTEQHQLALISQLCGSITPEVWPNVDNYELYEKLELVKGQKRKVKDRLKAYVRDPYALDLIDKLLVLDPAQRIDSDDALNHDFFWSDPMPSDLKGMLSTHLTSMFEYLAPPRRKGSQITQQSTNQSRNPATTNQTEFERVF

O=C(NCCN1CCOCC1)Nc1nc2ccc(Sc3nnc4ccc(OC5CCCCC5)nn34)cc2s1
IC50 [1]: 2 nM
IC50 [2]: 252 nM
solubility thermodynamic [3]: < 2 µM
solubility thermodynamic [4]: 500 µM
Kd [5]: 0.6 nM
Papp A→B at 20 µM [6]: 9.8 ×10⁻⁶ cm/s
metabolised at 20 min, 5 µM [7]: 23%
IC50 (Cytochrome P450 3A4 [8]): 2700 nM
bioavailability [9]: 17%
INH (Cytochrome P450 3A4 [10]): -4.6 %/min

COC(=O)Nc1nc2ccc(Sc3nnc4ccc(-c5ccc(F)cc5)nn34)cc2s1
IC50 [1]: 16 nM
IC50 [11]: 22 nM
IC50 (MKN-45): 91 nM
IC50 [12]: > 10000 nM
IC50 [2]: > 10000 nM
logD [13]: > 4.6
solubility thermodynamic [3]: < 1 µM
solubility thermodynamic [4]: 15 µM
IC50 (Tubulin): > 25000 nM
Activity [14]: Non-Toxic

O=C(NCCN1CCOCC1)Nc1nc2ccc(Sc3nnc4ccc(-c5ccc(F)cc5)nn34)cc2s1 [SAR-125844]
IC50 [1]: 4 nM
IC50 [11]: 5 nM
IC50 (MKN-45): 7 nM
IC50 [12]: 64 nM
IC50 [15]: 6 nM
IC50 [2]: 204 nM
logD [13]: 4.2
solubility thermodynamic [3]: < 1 µM
solubility thermodynamic [4]: 500 µM
Kd [5]: 0.9 nM
Papp A→B at 20 µM [6]: 0.9 ×10⁻⁶ cm/s
metabolised at 20 min, 5 µM [7]: 23%
IC50 (Cytochrome P450 3A4 [8]): > 200000 nM
bioavailability [9]: 2%
AUC [16]: 6190 ng·h/mL
clearance [17]: 51.7 mL/min/kg
Vd [18]: 4.2 L/kg
Drug uptake [19]: Active
inhibition (Mus musculus [20]): Tde
inhibition in vivo at 20 mg/kg (Mus musculus [21]): 96%
inhibition in vivo at 20 mg/kg (Mus musculus [22]): 80%
inhibition in vivo at 20 mg/kg (Mus musculus [23]): 61%
concentration at 24 h [24]: 300 ng/mL
Drug uptake(free) [25]: 2 nM
fraction unbound at 24 h [26]: 0.0033
clearance [27]: 46.7 mL/min/kg
CL [28]: 54%
Vd [29]: 3.2 L/kg
half-life [30]: 4.8 h
clearance [31]: 25 mL/min/kg
CL [32]: 36%
Vd [33]: 2.9 L/kg
half-life [34]: 3.6 h
clearance [35]: 8.33 mL/min/kg
CL [36]: 20%
Vd [37]: 1.3 L/kg
half-life [38]: 3.8 h
Drug uptake [39]: Active
Drug uptake [40]: Active
Drug uptake [41]: Dose-dependent effect
half-life [42]: 15.9 h
clearance [43]: 565 mL/min and 8.33 mL/min/kg
CL [44]: 37%
Vd [45]: 505 L and 7.2 L/kg
MTD [46]: 570 mg/m2
Kp (in vivo): 8.1

COC(=O)Nc1nc2cc(Sc3nnc4ccc(-c5ccc(F)cc5)nn34)ccc2[nH]1
IC50 [1]: 10 nM
inhibition [11]: Active
inhibition (MKN-45): Active
logD [13]: 3.8
IC50 [47]: > 10000 nM
IC50 (Tubulin): 2000 nM
Activity [14]: Toxic
